Screening results: PubChem, several laboratories
HCV core dimer: blocks dimerization of HCV core protein; AID 1899; inhibition, % at 5 µM; TR-FRET GST/Flag-core106 dimerization, 1536-well; 0.33% of 300,000 active;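 active means inhibition above the mean of all tested compounds plus 3 SD, set per screening campaign, cut at about 45% in these data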
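test system = GST/Flag-tagged HCV core106 proteins | probe or stimulus = Eu donor and XL665 acceptor anti-tag antibodies | times = compound-protein-antibody incubation 4 h at 22.5 °C | signal = TR-FRET, excitation 340 nm, emission 617 and 671 nm | measure = percent inhibition of core106 dimerization signal | controls = wells lacking GST-core106 and wells with excess unlabelled core106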
MEX-5 binding: C. elegans MEX-5 TCR-2 RNA binding activity | MEX-5/FITC-TCR2 RNA binding, fluorescence polarization; stronger effect = lower value | 0.38% of 300,000 active | Q9XUB2 | activity score (negative = inhibition of binding), % at 10 µM;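 active means inhibition past about -25% in most replicates, and total fluorescence under double the plate's negative control median, limit read from the data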;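 further: 0% = DMSO and -100% = 5 µM competing unlabeled TCR2 RNA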
Target sequence (Q9XUB2 whole entry, looked up): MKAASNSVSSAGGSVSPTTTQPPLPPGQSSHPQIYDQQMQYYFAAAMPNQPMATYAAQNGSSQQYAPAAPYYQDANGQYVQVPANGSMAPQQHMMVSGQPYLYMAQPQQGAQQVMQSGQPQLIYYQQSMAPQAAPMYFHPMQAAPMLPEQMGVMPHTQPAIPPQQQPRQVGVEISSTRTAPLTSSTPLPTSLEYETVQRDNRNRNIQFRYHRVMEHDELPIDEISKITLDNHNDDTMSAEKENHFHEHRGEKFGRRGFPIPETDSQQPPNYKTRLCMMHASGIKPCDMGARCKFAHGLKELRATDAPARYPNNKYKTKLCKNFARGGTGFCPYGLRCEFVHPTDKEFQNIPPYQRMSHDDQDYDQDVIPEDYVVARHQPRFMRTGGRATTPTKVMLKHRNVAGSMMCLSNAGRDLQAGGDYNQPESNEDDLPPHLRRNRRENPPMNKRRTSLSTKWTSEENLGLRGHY
HCV NS3 hel inh: inhibitors of Hepatitis C virus NS3 helicase. NS3 helicase DNA unwinding, Cy5 molecular beacon fluorescence. inhibition, % at 10.9 µM. 0.56% of 290,000 active;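 active means inhibition above the mean of all tested compounds plus 3 SD, set per campaign, cut at about 35% in these data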;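 further: 0% = DMSO wells and 100% = thioflavine S control wells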
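System: Hepatitis C virus NS3 helicase domain fragment enzyme | Reagent: Annealed dual-labelled DNA beacon duplex, ATP-started | Compound dosing: 10.9 µM single point, 0.8% DMSO | Incubation: 1 h reaction at 25 °C, ATP-initiated | Technique: Cy5 fluorescence | Evaluation: Percent inhibition from t60/t0 fluorescence ratio | Benchmarks: Low DMSO, high thioflavine S at 110 µM | Replication: Singlicate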
EBV gp42 inh: blocks Epstein-Barr virus glycoprotein 42 binding; Q1HVG2; Fluorescence polarization binding assay, mP read-out; AID 1085; 0.42% of 220,000 active; inhibition, % (tested at 21.74 µM); in the data active means inhibition above about 50%
EBNA-1 inhibitor: blocks EBNA-1 binding to DNA. AID 1950. 0.34% of 300,000 active. inhibition, % at 14.8 µM. EBNA-1 DNA binding, fluorescence polarization; in the data active means inhibition above about 28%
ZTA counter: ZTA (EBV) inhibition in EBNA-1 counter-screen | 0.15% of 320,000 active | ZTA-DNA binding, fluorescence polarization | AID 2234 | inhibition, % at 11 µM | P03206; in the data active means inhibition above about 33%
NS3 hel confirm: HCV NS3 helicase inhibition, confirmation assay. NS3 helicase DNA unwinding, Cy5 molecular beacon fluorescence. 31% of 1,600 active. shares compounds with HCV NS3 hel inh. inhibition, % at 10.9 µM;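 active means inhibition above the mean of all tested compounds plus 3 SD, cutoff set per campaign, cut at about 36% in these data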
FID counter trip: displaces DNA intercalator in HCV helicase counter-screen. shares compounds with HCV NS3 hel inh. inhibition, % at 7.9 µM. AID 1945. DNA fluorescent intercalator displacement, fluorescence. 4% of 1,600 active; in the data active means inhibition above about 37%;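 further: 0% = vehicle and 100% = reference compound; higher means more displacement of ethidium bromide from the DNA hairpin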
FID counter DR: DNA intercalator displacement in dose response; 120 tested, under 10 active; IC50, µM; fluorescent intercalator displacement from DNA, fluorescence; shares compounds with HCV NS3 hel inh; call rule not given here
* = called active by the depositor; . = no result given. Hits are enriched below; roughly 1.7% of the tested compounds scored in any of these assays.

SMILES	HCV core dimer	MEX-5 binding	HCV NS3 hel inh	EBV gp42 inh	EBNA-1 inhibitor	ZTA counter	NS3 hel confirm	FID counter trip	others
O=C(Nc1ccccc1O)c1cc2cc(Br)ccc2oc1=O	5.0	0.7	42.9*	.	-2.4	6.1	-6.1	4.4
Cc1cc2cc(C(c3nnnn3Cc3ccco3)N3CCc4ccccc43)c(=O)[nH]c2cc1C (stereo unspecified)	29.1	-4.1	27.4	-9.6	-1.6	-20.7	.	.
O=c1c2c(-c3ccco3)csc2nc(SCc2cn3cccnc3n2)n1-c1ccccc1	66.1*	0.5	61.6*	-32.8	-0.4	11.9	93.9*	8.0	FID counter DR=>79.4
Nc1c(C(=O)NCC2CCCO2)sc2nc3c(c(-c4ccco4)c12)CC/C3=C\c1ccco1 (stereo unspecified)	.	.	50.6*	98.2*	.	.	88.4*	19.0	FID counter DR=>79.4
NC(=O)CC1Nc2cccc3cccc(c23)NC1=O (stereo unspecified)	-24.0	-9.1	61.5*	-35.0	12.4	-1.1	-7.0	24.3
O=C(N/N=C/c1cccc(O)c1)c1cc(-c2ccc3c(c2)OCO3)n[nH]1	-14.6	-0.7	1.8	16.6	-9.6	9.9	.	.
CCN1CCN(CCCNC(=O)C2CCCN(c3nc4c(C)cc(C)cc4s3)C2)CC1 (stereo unspecified)	-11.3	-1.9	-64.4	.	0.6	-6.9	.	.
Cc1cccc(NC(=O)CSc2nnc(-c3ccc(S(=O)(=O)N4CCCC4)cc3)o2)c1	-0.8	0.1	0.8	-21.1	-3.1	-12.5	.	.
COc1cccc(-c2coc3c(C)c4oc(=O)c(CCC(=O)O)c(C)c4cc23)c1	12.4	-12.9	-14.1	.	10.1	8.8	.	.
Cc1ccc(NC(=O)C2=C(c3ccccc3)S(=O)(=O)CCS2(=O)=O)cc1	21.6	-0.4	38.3*	-23.7	-2.1	-10.3	58.8*	27.0	FID counter DR=>79.4
Cc1cc(/C=C2\Cc3ccccc3C2=O)c(C)n1-c1ccccc1	34.2	-0.5	38.8*	29.1	7.6	0.0	-17.1	-20.3
CC(=O)N1CCN(c2nc(-c3ccco3)c3c(c2C#N)CC(C)(C)SC3)CC1	30.4	-2.7	22.8	6.1	0.0	-1.5	.	.
CC1=NN2C(=N)/C(=C\c3cc(C)n(-c4ccccc4)c3C)C(=O)N=C2S1	12.1	-1.6	6.9	1.7	-3.7	-7.3	.	.
CCOC(=O)Cc1cc(=O)n2[nH]cc(-c3ccc(Cl)cc3)c2n1	4.0	-2.0	64.3*	5.8	-4.8	8.5	84.3*	12.7
O=C1NC(=Nc2ccccc2)S/C1=C\c1ccccc1	-5.5	-6.2	39.7*	.	3.4	8.7	5.2	14.5
COc1ccc2ccccc2c1C1CC(=O)N2CN(Cc3ccco3)CSC2=C1C#N (stereo unspecified)	-6.8	0.5	47.3*	-12.9	5.1	11.8	45.8*	-34.9
CCCCC(CC)CNC(=O)C(Cc1ccccc1)NS(=O)(=O)c1ccc2c(c1)CCC(=O)N2 (stereo unspecified)	6.8	-1.2	-16.5	4.8	1.1	-26.6	.	.
O=C(CSc1nccn(-c2cccc(F)c2)c1=O)Nc1ccc(Cl)cc1F	10.5	0.1	6.2	.	11.6	7.2	.	.
COc1cc(/C=C2/C(=O)NN(c3cccc(C)c3)C2=O)ccc1OC(=O)c1ccco1	4.7	-0.7	40.0*	-13.3	9.7	15.8	33.0	2.7
COc1cc(/C=N/NC(=O)c2nonc2N)cc(OC)c1OC	13.3	2.0	39.4*	5.5	10.2	12.9	-1.7	7.3
CC(C)C(=O)NNC(=O)c1csc(CS(=O)(=O)c2ccc(Cl)cc2)n1	-6.3	-2.3	-5.8	-5.8	-7.1	-6.2	.	.
Cc1cccn2c(=O)c3cc(C(=O)NC4CCCC4)c(=N)n(C4CCCCC4)c3nc12	-16.0	2.8	40.0*	.	-7.4	-22.4	-13.6	18.0
Cc1cccc(N=C2NC(=O)/C(=C/C=C/c3ccco3)S2)c1C	58.6*	-0.7	44.8*	24.8	1.3	14.5	88.2*	33.5	FID counter DR=>79.4
COc1ccccc1NC(=O)c1sc2nc(-c3ccco3)ccc2c1N	28.9	-1.3	48.7*	-15.2	-7.0	4.4	1.4	16.7
